CFTR F508del cor: correctors of CFTR F508del function in bronchial epithelial cells; activity (quench increase), % at 7.58 µM; CFBE cells, YFP halide quenching; stimulated with forskolin plus potentiator P3; % fluorescence drop versus neutral controls; 350,000 compounds, 0.36% hits;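 active = mean added fluorescence quench of at least 8% versus neutral control, with both replicates also reaching 8%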;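 also: cells transiently co-express mutant CFTR-F508del with the halide-sensitive YFP; corrector assay measuring rescue of mutant channel to the surface after 24 h compound exposure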
miR-122 sensor: miR-122 inhibition in Huh7 cells. Huh7 miR-122 Renilla luciferase sensor, 48 h; neutral wells = 0, positive control = 100. activation (reporter increase), % at 12.5 µM. 340,000 compounds, 0.3% hits. AID 602342;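 active = mean replicate activation score at least 90 and every replicate individually at or above 90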;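 also: higher luciferase means less miR-122 activity so hits act as miR-122 inhibitors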
PGC1a acetyl inh: lowers PGC1a acetylation signal in U2OS cells; AlphaScreen anti-acetyl-lysine; with virally co-expressed GCN5 acetyltransferase; inhibition, % at 15.6 µM; 350,000 compounds, 0.17% hits; AID 651687;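 active = every replicate shows inhibition of at least 40%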;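 also: 0% = neutral control wells and 100% = positive control wells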
CAL PDZ FP-1: inhibitors of human CAL PDZ peptide binding | inhibition, % at 24.9 µM | AID 602252 | purified CAL PDZ, TMR-peptide fluorescence polarization, 1 h | Q9HD26 | 300,000 compounds, 0.92% hits;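 active = mean inhibition of at least 30% with at least half of replicates also reaching 30%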;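 also: 0% = DMSO neutral control and 100% = excess unlabeled competitor peptide PRC23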
CAL PDZ FP-2: human CAL PDZ-peptide interaction inhibition; AID 504414; Q9HD26; inhibition, % at 20 µM; purified CAL PDZ, TMR-peptide fluorescence polarization, 1 h; 330,000 compounds, 0.02% hits;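 active = highest replicate inhibition of at least 40%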;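 also: plate controls were DMSO neutral control wells for no effect and unlabeled competitor peptide control wells for full effect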
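System: purified tagged CAL PDZ domain construct (CerCALP). Schedule: 1 h incubation at room temperature before polarization reading. Medium: 25 mM sodium phosphate pH 7.4, 150 mM NaCl, TCEP, IgG, Thesit. Read-out: percent inhibition from loss of millipolarization. Measured by: FP readout, S and P plane fluorescence. Probe or stimulus: fluorescent TMR peptide probe.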
ARNT TACC3 PPI: ARNT/TACC3 interaction disruption; AlphaScreen His-ARNT PAS-B/GST-TACC3 binding, luminescence; TACC3 fragment carries E629A point mutation; inhibition, % at 9.99 µM; 390,000 compounds, 0.66% hits;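 active = mean inhibition of replicates at least 50% and at least half of replicates each reaching 50%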;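 also: 0% = complete ARNT plus TACC3 wells and 100% = ARNT alone without TACC3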
ARNT Alpha ctr-1: interferes with AlphaScreen signal, flagging false ARNT-TACC3 hits; 1,200 compounds, 50% hits; His-ARNT PASB-GST AlphaScreen artifact counter-screen, luminescence; shares compounds with ARNT TACC3 PPI; AC50, µM (highest dose often 68 µM), without a hit: at the top dose activity change, negative = signal decrease;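 active = every separate test run was called active for a drop in luminescence, with AC50 within twice the top valid dose, actives reach about 71 µM in these data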
ARNT Alpha ctr-2: counter-screen for ARNT-TACC3 inhibitors: AlphaScreen artifacts; Dual-tagged His-ARNT PASB-GST AlphaScreen artifact counter-screen; AID 720564; shares compounds with ARNT TACC3 PPI; 45 compounds, 70% hits; AC50, µM;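 active = luminescence drop, with half-maximal potency fitted within twice the sample's top valid dose, cut at about 70 µM in these data; inactive = the rest, including signal moving the wrong way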
Numbers without * were called inactive; / = no result shown; + = active, no number; [ ] = remark or other dose. In the library only some 1.7% were active in any assay of this set; here they are far more common.

SMILES	CFTR F508del cor	miR-122 sensor	PGC1a acetyl inh	CAL PDZ FP-1	CAL PDZ FP-2	ARNT TACC3 PPI	ARNT Alpha ctr-1	others
Nc1nc(-c2ccccn2)nc(N)c1Cc1ccc(Cl)cc1Cl	1	-1	25	/	0	57*	26µM*	ARNT Alpha ctr-2=12*
C/C=C/c1cnc2c(c1)C(=O)N([C@@H](C)CO)C[C@H](C)[C@H](CN(C)S(=O)(=O)c1ccc(OC)cc1)O2	-3	-1[16.7 µM]	-1	/	/	-1	/
Cc1ccc(NS(=O)(=O)c2ccc(C(=O)NCc3ccncc3)cc2)cc1	-3	6	3	-2	-3	1	/
C[C@H](CO)N1C[C@H](C)[C@@H](CN(C)C(=O)Nc2ccc(C(F)(F)F)cc2)Oc2ncc(C3=CCCC3)cc2C1=O	-1	7[16.7 µM]	-1	/	/	81*	-26%[38 µM]
C[C@H]1CCCCO[C@H](CN(C)C(=O)Nc2ccc(F)cc2)[C@@H](C)CN([C@@H](C)CO)C(=O)c2cc(NS(=O)(=O)c3ccc(Cl)cc3)ccc2O1	-1	35[16.7 µM]	15	/	/	+	-36%[38 µM]
CC(C)NC(=O)N(C)C[C@H]1Oc2ccc(NC(=O)Nc3ccc(C(F)(F)F)cc3)cc2CC(=O)N([C@H](C)CO)C[C@H]1C	2	11[16.7 µM]	-3	/	/	17	/
CCCCC(=O)NC(c1ccc(N(C)C)cc1)c1ccc2cccnc2c1O (stereo not given)	-12	-23	-4	/	1	60*	11µM*
COc1ccc(C(=O)Cc2nnc(C)s2)c(OC)c1	/	/	/	1	-1	77*	-5%
O=C(NCCCn1ccnc1)C(F)(F)C(F)(F)C(=O)NCCCn1ccnc1	/	-4	-5	7	0	51*	-18%
CNc1nc(C(=O)O)nc(N2CCOCC2)n1	-2	1	4	-2	1	56*	-31%
CC(C)(C)OC(=O)N1CCN(Cc2ccc(O)c3ncccc23)CC1	/	/	/	/	/	/	1.1µM*
C[C@H](CO)N1C[C@H](C)[C@H](CN(C)S(=O)(=O)c2ccc(Cl)cc2)OCCCC[C@H](C)Oc2ccc(NC(=O)c3ccccc3)cc2C1=O	-1	-14[16.7 µM]	2	/	/	-18	/
C=CCNC(=O)[C@@H]1[C@H]2C(=O)O[C@H](c3ccccc3)[C@H](c3ccccc3)N2[C@H](c2ccc(OCCO)cc2)[C@@]12C(=O)Nc1ccc(C#CCCO)cc12	-1	/	4	/	/	/	/
O=C(N[C@H]1CC[C@H](CCn2cc(-c3ccccn3)nn2)O[C@H]1CO)c1ccc(F)cc1	-3	/	11	/	/	/	/
Cc1cccnc1Nc1nc(-c2ccccn2)cs1	/	-31	-47	1	0	69*	5.3µM*
O=C(CN1C(=O)CCC1=O)Nc1nc(-c2ccccn2)cs1	-2	3	-5	-10	-1	59*	34µM*
O=C(CSc1ccc2nnc(-c3ccccn3)n2n1)Nc1ccc(F)cc1F	-4	3	/	30	0	53*	-34%
Cc1cc(C)c(S(=O)(=O)Nc2ccc(C(N)=O)cc2)c(C)c1	-1	12	6	-2	0	-39	/
O=C(Cc1ccccc1)Nc1cccc([N+](=O)[O-])c1	/	/	/	4	-1	0	/
O=C(C1=C(O)C(=O)N(Cc2ccccc2)C1c1ccncc1)c1ccco1 (stereo not given)	/	7	-10	-7	0	21*	-3%
c1ccc(-c2nc3ccccc3[nH]2)nc1	/	-1	5	1	0	59*	-16%
CCCCCCNc1cc2n(c(=O)n1)CCc1cc(OC)c(OC)cc1-2	/	5	-29	/	-3	58*	-30%
C(=N\Nc1ncnc2nc[nH]c12)/c1cccs1	0	-4	/	-5	-2	51*	-14%
O=C(C[C@@H]1C[C@@H]2c3cc(NC(=O)C4CCOCC4)ccc3O[C@@H]2[C@H](CO)O1)NCc1cccnc1	0	-2[16.7 µM]	5	/	/	55*	3%[42 µM]
C[C@@H]1CN([C@@H](C)CO)C(=O)c2cc(-c3ccc(C#N)cc3)cnc2O[C@@H]1CN(C)CC1CC1	-2	-3[16.7 µM]	5	/	/	/	/
SMILES	CFTR F508del cor	miR-122 sensor	PGC1a acetyl inh	CAL PDZ FP-1	CAL PDZ FP-2	ARNT TACC3 PPI	ARNT Alpha ctr-1	others
N#Cc1cc2ccc(N3CCOCC3)cc2cc1C#N	-3	6	17	-3	-1	29*	-16%
Cc1cccc(C(=O)Nc2nnc(-c3ccncc3)o2)c1	5	/	8	4	0	62*	-27%
O=C(CC(=O)N/N=C/c1ccccc1O)NCc1cccnc1	0	-9	4	0	-2	48*	-19%
C[C@@H](O)C#Cc1ccc2c(c1)O[C@H](CN(C)C(=O)CC1CC1)[C@@H](C)CN([C@@H](C)CO)S2(=O)=O	1	-1[16.7 µM]	7	/	/	-7	/
COc1cccc(CNC(=O)CSc2ccc(-c3ccccn3)nn2)c1	2	-5	-4	7	-2	66*	61µM*
COc1ccc(S(=O)(=O)Nc2ccc3c(c2)C(=O)N([C@H](C)CO)C[C@H](C)[C@H](CN(C)S(=O)(=O)c2ccc(C)cc2)O3)cc1	0	-3[16.7 µM]	1	/	/	52*	-21%[38 µM]
CCCNC(=O)N1[C@H](CO)[C@H](c2ccccc2-c2ccc(F)cc2)[C@@H]1C#N	0	/	-13	/	/	/	/
O=C(N/N=C/c1ccccc1)c1cccc2ccccc12	/	/	/	-2	-1	-3	/
O=C(CN1CCOCC1)N1CCCCN2[C@H](CO)[C@H](c3ccc(C#Cc4ccccc4)cc3)[C@H]2C1	0	37[16.7 µM]	-4	/	/	2	/
CCCNC(=O)N1C[C@@H]2[C@H](c3ccccc31)[C@H](CO)N2Cc1ccc(F)cc1	1	0[16.7 µM]	-6	/	/	1	/
NNC(=O)c1ccc(O)cc1O	5	/	/	0	-1	56*	-8%
C#CCOCCOCCOCCNc1nc(N2CCN(C(=O)[C@H](CCC(=O)O)n3cc([C@@H](N)CCCCN)nn3)CC2)nc(N2CCN(C(=O)[C@H](CCCCN)n3cc([C@@H](N)CC(N)=O)nn3)CC2)n1	-2	-2	22	-2	1	51*	-4%
CN1C(=O)c2cc(NC(=O)C3CCCCC3)ccc2OC[C@H]2O[C@@H](CC(=O)NCc3ccccc3F)CC[C@H]21	1	-10[16.7 µM]	-5	/	/	-4	/
C/C(=C\C(=O)c1ccccc1)Nc1ccc(N2CCOCC2)cc1	/	-11	3	-5	-1	39*	-27%
COc1ccc2c3c(n(C)c2c1)[C@@H](CO)N(C(=O)C1CCCCC1)CC31CCN(C(=O)c2ccncc2)CC1	3	/	-3	/	/	/	/
N#CC1=C(N)Oc2n[nH]c(-c3ccccn3)c2C1c1c(F)cccc1Cl (stereo not given)	/	4	-15	-3	-1	55*	-8%
Cc1cccc(Nc2nc(-c3ccccn3)nnc2-c2ccccc2)n1	/	/	/	/	/	/	0.53µM*
C[C@@H]1CN([C@H](C)CO)C(=O)c2cc(NC(=O)Nc3ccc(C(F)(F)F)cc3)ccc2O[C@@H](C)CCCCO[C@@H]1CN(C)Cc1ccc2c(c1)OCO2	1	-18[16.7 µM]	-21	/	/	56*	26µM*
CO[C@@H]1CN(C)C(=O)c2ccc(NC(=O)c3cnccn3)cc2OC[C@H](C)N(C(=O)C2CC2)C[C@@H]1C	2	/	2	/	/	6	/
